In ChEMBL document CHEMBL4765226, “Identification of a Human Toll-Like Receptor (TLR) 8-Specific Agonist and a Functional Pan-TLR Inhibitor in 2-Aminoimidazoles” (J Med Chem, 2016) one finds RUmax and Activity data, which are given here for 20 molecules.

Holding throughout (type): cell-based
In assay [1] the target is T1, Toll-like receptor 8 (Homo sapiens) (UniProt Q9NR97).
T1 sequence (whole entry): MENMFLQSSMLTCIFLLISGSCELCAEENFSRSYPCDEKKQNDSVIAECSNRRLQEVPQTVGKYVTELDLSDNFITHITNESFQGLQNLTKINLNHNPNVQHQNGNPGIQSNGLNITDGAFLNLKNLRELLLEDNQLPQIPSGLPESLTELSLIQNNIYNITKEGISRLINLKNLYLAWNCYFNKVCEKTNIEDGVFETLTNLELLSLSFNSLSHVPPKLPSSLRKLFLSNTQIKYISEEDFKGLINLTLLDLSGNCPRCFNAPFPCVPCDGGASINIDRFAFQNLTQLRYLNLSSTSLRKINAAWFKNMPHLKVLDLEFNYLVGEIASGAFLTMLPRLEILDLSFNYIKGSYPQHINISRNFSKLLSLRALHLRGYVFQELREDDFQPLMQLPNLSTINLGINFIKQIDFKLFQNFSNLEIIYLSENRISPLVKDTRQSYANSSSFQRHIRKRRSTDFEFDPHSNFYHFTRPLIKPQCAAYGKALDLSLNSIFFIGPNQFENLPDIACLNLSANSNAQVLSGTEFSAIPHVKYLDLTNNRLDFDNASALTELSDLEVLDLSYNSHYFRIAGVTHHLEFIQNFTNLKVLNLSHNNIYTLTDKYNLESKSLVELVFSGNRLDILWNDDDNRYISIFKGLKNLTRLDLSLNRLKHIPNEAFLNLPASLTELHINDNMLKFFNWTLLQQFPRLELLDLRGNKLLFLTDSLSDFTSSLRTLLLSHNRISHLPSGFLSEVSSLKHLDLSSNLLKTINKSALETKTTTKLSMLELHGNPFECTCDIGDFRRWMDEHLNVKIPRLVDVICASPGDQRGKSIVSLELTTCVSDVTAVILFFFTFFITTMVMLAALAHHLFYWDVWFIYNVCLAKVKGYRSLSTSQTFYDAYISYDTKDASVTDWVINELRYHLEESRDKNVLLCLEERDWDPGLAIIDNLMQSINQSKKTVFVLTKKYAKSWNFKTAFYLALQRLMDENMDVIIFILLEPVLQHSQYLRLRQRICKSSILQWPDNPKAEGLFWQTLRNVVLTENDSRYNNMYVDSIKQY
Kind of assay: Agonist activity at human TLR8 stably expressed in HEK293 cells cotransfected with secreted alkaline phosphatase assessed as induction of NFkappaB activation by measuring maximal response by quanti-blue SEAP reporter gene-based spectrophotometric method. To be noted: filed as agonist. The method in brief:
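TLR8/sAP HEK293 reporter cells, about 10^5 cells/ml, were exposed to graded ligand concentrations, and sAP was read at 620 nm with a chromogenic detection medium. Maximal response was compared across the dose-response curve, with area under the curve also reported. Quadruplicate samples were used.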
On the technique in general: A reporter such as luciferase makes a cellular process visible.

Assay [2] concerns the target T1, Toll-like receptor 8 (Homo sapiens). The assay is described as follows: Agonist activity at TLR8 in human PBMC cells assessed as induction of IL-1beta production incubated for 16 hrs by immunoassay. To be noted: filed as agonist. The method in brief:
(§1)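 Fresh human PBMCs isolated from venous blood, plated at 10^5 cells in 100 µL per well and stimulated for 16 h with graded concentrations of compound. Supernatants were collected by centrifugation and assayed in duplicate with a multiplexed cytokine/chemokine magnetic bead array.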

The target is the same in assay [3]. Kind of assay: Agonist activity at TLR8 in human PBMC cells assessed as induction of MCP1 production incubated for 16 hrs by immunoassay. Conditions: filed as agonist. The method in brief:
as §1

For assay [4] the target is unchanged. The assay is described as follows: Agonist activity at TLR8 in human PBMC cells assessed as induction of MIP-1alpha production incubated for 16 hrs by immunoassay. To be noted: filed as agonist. An outline of the steps:
as §1

Assay [5] deals with Toll-like receptor 2 (Homo sapiens, UniProt O60603). Kind of assay: Agonist activity at human TLR2 stably expressed in HEK293 cells cotransfected with secreted alkaline phosphatase assessed as induction of NFkappaB activation by quanti-blue SEAP reporter gene based spectrophotometric method. An outline of the steps: (§2)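 HEK293 cells stably co-transfected with the matching human TLR (2, 3, 4, 5, 7, 8 or 9) and NF-κB/AP-1-driven secreted alkaline phosphatase were kept in selection medium. About 10^5 cells/ml were incubated with graded concentrations of stimulus. sAP was read at 620 nm with a chromogen in detection medium. EC50 came from four-parameter logistic fits on quadruplicates.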
Sequence of Toll-like receptor 2 (O60603 whole entry): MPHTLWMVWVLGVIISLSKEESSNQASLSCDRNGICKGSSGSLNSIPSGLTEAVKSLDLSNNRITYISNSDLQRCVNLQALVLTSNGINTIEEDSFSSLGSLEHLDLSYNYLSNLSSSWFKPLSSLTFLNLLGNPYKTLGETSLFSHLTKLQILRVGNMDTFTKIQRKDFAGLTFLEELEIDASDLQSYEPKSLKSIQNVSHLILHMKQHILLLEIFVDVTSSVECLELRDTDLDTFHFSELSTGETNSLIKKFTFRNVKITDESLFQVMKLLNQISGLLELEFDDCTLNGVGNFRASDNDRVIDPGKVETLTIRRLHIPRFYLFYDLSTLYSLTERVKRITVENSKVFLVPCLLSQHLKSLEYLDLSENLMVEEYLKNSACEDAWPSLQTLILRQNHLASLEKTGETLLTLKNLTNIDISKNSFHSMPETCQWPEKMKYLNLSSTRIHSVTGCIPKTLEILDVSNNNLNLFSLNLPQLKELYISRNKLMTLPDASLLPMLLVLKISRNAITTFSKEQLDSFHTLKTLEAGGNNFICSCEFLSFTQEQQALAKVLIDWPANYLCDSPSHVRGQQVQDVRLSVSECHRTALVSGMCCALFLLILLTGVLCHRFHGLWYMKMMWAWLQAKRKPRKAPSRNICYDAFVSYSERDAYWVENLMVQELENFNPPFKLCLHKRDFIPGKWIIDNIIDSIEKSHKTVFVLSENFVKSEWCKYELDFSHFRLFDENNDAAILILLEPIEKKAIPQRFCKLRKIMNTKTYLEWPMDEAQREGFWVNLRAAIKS

Assay [6] addresses Toll-like receptor 4 (Homo sapiens, UniProt O00206). Kind of assay: Agonist activity at human TLR4 stably expressed in HEK293 cells cotransfected with secreted alkaline phosphatase assessed as induction of NFkappaB activation by quanti-blue SEAP reporter gene based spectrophotometric method. The method in brief:
as §2

Assay [7] concerns the target Toll-like receptor 5 (Homo sapiens, UniProt O60602). Kind of assay: Agonist activity at human TLR5 stably expressed in HEK293 cells cotransfected with secreted alkaline phosphatase assessed as induction of NFkappaB activation by quanti-blue SEAP reporter gene based spectrophotometric method. The method in brief:
as §2

Assay [8] addresses T2, Toll-like receptor 7 (Homo sapiens) (UniProt Q9NYK1).
T2 sequence (whole entry): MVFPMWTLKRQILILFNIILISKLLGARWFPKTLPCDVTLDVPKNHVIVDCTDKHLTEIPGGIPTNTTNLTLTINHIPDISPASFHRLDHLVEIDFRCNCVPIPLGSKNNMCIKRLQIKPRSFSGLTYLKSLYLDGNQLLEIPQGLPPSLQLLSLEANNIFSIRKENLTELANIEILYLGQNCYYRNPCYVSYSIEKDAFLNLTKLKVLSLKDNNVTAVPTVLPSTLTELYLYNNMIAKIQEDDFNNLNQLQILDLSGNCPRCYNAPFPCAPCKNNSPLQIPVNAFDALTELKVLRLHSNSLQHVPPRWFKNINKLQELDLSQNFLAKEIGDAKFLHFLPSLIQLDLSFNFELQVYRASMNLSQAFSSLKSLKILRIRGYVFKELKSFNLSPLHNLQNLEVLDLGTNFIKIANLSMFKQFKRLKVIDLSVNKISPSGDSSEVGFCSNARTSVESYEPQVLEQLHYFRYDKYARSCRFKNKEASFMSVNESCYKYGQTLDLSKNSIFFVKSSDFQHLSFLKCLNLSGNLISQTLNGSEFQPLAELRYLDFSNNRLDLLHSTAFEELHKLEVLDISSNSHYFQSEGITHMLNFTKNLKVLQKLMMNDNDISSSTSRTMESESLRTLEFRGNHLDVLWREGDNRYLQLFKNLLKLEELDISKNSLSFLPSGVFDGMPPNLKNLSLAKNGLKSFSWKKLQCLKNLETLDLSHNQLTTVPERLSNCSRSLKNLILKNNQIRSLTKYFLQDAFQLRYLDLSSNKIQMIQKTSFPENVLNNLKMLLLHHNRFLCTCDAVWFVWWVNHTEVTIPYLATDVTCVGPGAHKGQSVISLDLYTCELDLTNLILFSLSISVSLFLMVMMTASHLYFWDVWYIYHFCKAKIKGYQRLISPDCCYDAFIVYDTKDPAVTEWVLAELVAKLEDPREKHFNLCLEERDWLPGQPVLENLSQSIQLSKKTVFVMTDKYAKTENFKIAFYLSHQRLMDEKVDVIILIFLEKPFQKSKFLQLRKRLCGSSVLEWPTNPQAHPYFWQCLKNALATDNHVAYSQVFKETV
The assay is described as follows: Agonist activity at human TLR7 stably expressed in HEK293 cells cotransfected with secreted alkaline phosphatase assessed as induction of NFkappaB activation by quanti-blue SEAP reporter gene based spectrophotometric method. An outline of the steps: as §2

Activity calls are given as the source filed them. The calls are words filed in the database; no cut-off is given here.

Sequence of Toll-like receptor 5 (O60602 whole entry): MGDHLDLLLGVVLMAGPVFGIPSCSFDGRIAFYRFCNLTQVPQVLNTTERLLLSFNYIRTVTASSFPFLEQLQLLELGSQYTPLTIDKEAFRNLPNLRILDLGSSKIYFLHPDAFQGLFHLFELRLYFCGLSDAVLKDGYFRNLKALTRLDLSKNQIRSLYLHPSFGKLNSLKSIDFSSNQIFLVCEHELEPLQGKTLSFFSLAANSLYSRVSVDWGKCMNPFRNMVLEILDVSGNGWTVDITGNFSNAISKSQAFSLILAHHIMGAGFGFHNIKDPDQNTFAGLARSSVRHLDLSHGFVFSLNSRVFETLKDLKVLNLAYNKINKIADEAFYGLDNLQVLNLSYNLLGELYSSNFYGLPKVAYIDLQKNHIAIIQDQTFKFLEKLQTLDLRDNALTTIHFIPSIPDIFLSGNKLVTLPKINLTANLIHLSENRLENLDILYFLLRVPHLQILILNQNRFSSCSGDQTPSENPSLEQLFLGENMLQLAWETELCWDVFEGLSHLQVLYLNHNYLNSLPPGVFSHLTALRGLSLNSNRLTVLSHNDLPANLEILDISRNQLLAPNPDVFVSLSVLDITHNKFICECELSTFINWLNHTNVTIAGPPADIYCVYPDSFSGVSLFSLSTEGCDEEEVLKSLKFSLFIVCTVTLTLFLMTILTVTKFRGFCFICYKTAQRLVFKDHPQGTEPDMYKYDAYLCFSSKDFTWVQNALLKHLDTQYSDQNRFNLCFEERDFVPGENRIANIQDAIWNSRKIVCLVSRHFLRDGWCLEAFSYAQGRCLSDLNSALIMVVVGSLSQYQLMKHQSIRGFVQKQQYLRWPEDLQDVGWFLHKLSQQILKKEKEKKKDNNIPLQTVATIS
Sequence of Toll-like receptor 4 (O00206 whole entry): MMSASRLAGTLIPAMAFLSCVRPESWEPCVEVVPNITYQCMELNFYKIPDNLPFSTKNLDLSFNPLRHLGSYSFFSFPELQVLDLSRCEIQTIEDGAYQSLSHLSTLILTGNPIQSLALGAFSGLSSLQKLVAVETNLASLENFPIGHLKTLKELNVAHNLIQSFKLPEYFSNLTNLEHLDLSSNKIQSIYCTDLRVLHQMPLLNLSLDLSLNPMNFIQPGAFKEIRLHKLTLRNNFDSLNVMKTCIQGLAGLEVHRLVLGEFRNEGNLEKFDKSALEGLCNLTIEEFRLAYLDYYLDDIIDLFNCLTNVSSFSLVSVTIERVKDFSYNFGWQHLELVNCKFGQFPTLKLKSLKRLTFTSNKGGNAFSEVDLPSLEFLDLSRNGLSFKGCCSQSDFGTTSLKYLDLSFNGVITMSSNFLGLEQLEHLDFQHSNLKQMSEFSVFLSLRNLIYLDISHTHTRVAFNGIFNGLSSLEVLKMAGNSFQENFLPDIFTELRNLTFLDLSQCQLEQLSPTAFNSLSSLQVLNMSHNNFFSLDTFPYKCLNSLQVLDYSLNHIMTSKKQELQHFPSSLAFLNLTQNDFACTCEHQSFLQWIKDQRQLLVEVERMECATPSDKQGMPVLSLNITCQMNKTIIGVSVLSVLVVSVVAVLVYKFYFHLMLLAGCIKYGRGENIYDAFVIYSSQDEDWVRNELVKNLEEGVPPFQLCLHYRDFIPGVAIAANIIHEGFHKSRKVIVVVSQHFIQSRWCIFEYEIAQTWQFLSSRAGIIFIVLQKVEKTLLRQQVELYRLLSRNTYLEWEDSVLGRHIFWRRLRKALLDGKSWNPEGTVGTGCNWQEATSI

Take `CCCCCn1cc(-c2ccc(F)cc2)nc1N`: the RUmax in assay [1] came to 2. Besides, the result in assay [2], in assay [3] and in assay [4] was Active. In addition, the outcome in assay [5], in assay [6], in assay [7] and in assay [8] was inactive.
`CCCCCn1cc(-c2ccc(C)cc2)nc1N`: the RUmax in assay [1] turned out to be 0.9. Besides, the result in assay [5], in assay [6], in assay [7] and in assay [8] was inactive.
`CCCCCn1cc(-c2ccc(C(N)=O)cc2)nc1N`: in assay [1], the RUmax came to 0.8. Further, the outcome in assay [5], in assay [6], in assay [7] and in assay [8] was inactive.
In the case of `CCCCCn1cc(CCc2ccccc2)nc1N`, in assay [1], the RUmax was 0.9. The outcome in assay [5], in assay [6], in assay [7] and in assay [8] was inactive.
Consider `CCCCCn1c(N)nc(-c2ccccc2)c1-c1ccccc1`, for which the RUmax in assay [1] turned out to be 0.52. Besides, the result in assay [5], in assay [6], in assay [7] and in assay [8] was inactive.
`CCCCCn1cc(-c2c(C)noc2C)nc1N`: the RUmax in assay [1] was found to be 0.7. For the same molecule, the outcome in assay [5], in assay [6], in assay [7] and in assay [8] was inactive.
With `CCCCCn1cc(-c2ccc(N)cc2)nc1N`, in assay [1], the RUmax turned out to be 0.6. Also, the result in assay [5], in assay [6], in assay [7] and in assay [8] was inactive.
Consider `CCCCCn1cc(-c2ccc(OC)cc2)nc1N`, for which the RUmax in assay [1] was found to be 0.7. Moreover, the result in assay [5], in assay [6], in assay [7] and in assay [8] was inactive.
With `CCCCCn1cc(-c2cc(C)ccc2C)nc1N`, the RUmax in assay [1] amounted to 0.9. Moreover, the outcome in assay [5], in assay [6], in assay [7] and in assay [8] was inactive.
`CCCCCn1cc(-c2cccnc2)nc1N`: the RUmax in assay [1] was 1.8. The result in assay [5], in assay [6], in assay [7] and in assay [8] was inactive.
`CCCCCn1cc(-c2cccc(Cl)c2)nc1N`: the RUmax in assay [1] stood at 0.9. Also, the outcome in assay [5], in assay [6], in assay [7] and in assay [8] was inactive.
As to `CCCCCn1cc(-c2ccccc2C(F)(F)F)nc1N`, in assay [1], the RUmax turned out to be 0.9. The outcome in assay [5], in assay [6], in assay [7] and in assay [8] was inactive.
Turning to `CCCCCn1cc(-c2ccc(Cl)cc2)nc1N`, in assay [1], the RUmax came out at 0.5. The result in assay [5], in assay [6], in assay [7] and in assay [8] was inactive.
As to `CCCCCn1cc(-c2ccccc2F)nc1N`, in assay [1], the RUmax was determined as 1.4. Further, the result in assay [5], in assay [6], in assay [7] and in assay [8] was inactive.
For the molecule `CCCCCn1cc(-c2cccc(C)c2OC)nc1N`, the RUmax in assay [1] is 0.7. Moreover, the outcome in assay [5], in assay [6], in assay [7] and in assay [8] was inactive.
On to `CCCCCn1cc(-c2cc(OC)c(OC)c(OC)c2)nc1N`, for which the RUmax in assay [1] was determined as 0.8. For the same molecule, the result in assay [5], in assay [6], in assay [7] and in assay [8] was inactive.
Take `CCCCCn1cc(-c2cccc(F)c2)nc1N`: in assay [1], the RUmax came out at 1.6. The outcome in assay [5], in assay [6], in assay [7] and in assay [8] was inactive.
As for `CCCCCn1cc(-c2ccccc2O)nc1N`, in assay [1], the RUmax amounted to 0.9. For the same molecule, the result in assay [5], in assay [6], in assay [7] and in assay [8] was inactive.
Take `CCCCCn1cc(-c2ccccc2CC)nc1N`: the RUmax in assay [1] worked out at 0.8. Further, the result in assay [5], in assay [6], in assay [7] and in assay [8] was inactive.
As to `CCCCCn1cc(-c2cccc(C(F)(F)F)c2)nc1N`, the RUmax in assay [1] is 0.6. Besides, the result in assay [5], in assay [6], in assay [7] and in assay [8] was inactive.
